Calls of active or inactive are those of the source. The rule behind the calls is not given here.
Key:
[1] = tested on: MB49-I; assay: (§1) Antiinflammatory activity against mouse MB49-I cells assessed as inhibition of IFN-gamma/TNFalpha-NO production pretreated at 50 uM after 24 hrs by Griess reaction relative to vehicle treated control; format: functional
How it was run: (§2)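 Cells seeded at 25 × 10³ per well, pretreated 3 h with test agents, washed twice with 10% FBS RPMI-1640, then stimulated 24 h with IFNγ plus TNFα. NO was quantified as nitrite using the Griess reaction (sulfanilic acid diazotization coupled to N-(1-naphthyl)ethylenediamine), absorbance at 548 nm, compared with cytokine-only control cells.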

[2] = tested on: MB49-I; assay: (§3) Antiinflammatory activity against mouse MB49-I cells assessed as inhibition of IFN-gamma/TNFalpha-NO production pretreated at 10 uM after 24 hrs by Griess reaction relative to vehicle treated control; format: functional; how it was run: as §2
[3] = as §1; format: functional; how it was run: as §2
[4] = as §3; format: functional; how it was run: as §2
[5] = tested on: THP-1; assay: Reduction in IL6-induced STAT3 phosphorylation in human THP1 cells assessed as fold decrease at 10 uM after 30 mins by densitometric analysis relative to vehicle treated control; format: functional; settings: THP-1, 0.5 h
How it was run: (§4)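 PMA-differentiated THP1 macrophages at 750 × 10³ cells/mL were pretreated 30 min with DMSO or compound at 10 or 50 μM, washed, then harvested immediately or after 30 min of 50 U/mL IFNγ (pSTAT1) or 25 ng/mL IL6 (pSTAT3). Lysates were run on reducing SDS-PAGE and immunoblotted for pSTAT1/pSTAT3, with blots reprobed for total STAT; phosphorylation was expressed as fold induction.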

[6] = Reduction in IFN-gamma-induced CD40 expression in human THP1 cells assessed as fold decrease pretreated at 10 uM after 48 hrs by flow cytometry relative to vehicle treated control; format: functional, cell-based; settings: THP-1
How it was run: (§5)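 PMA-differentiated GFP-THP1 macrophages at 750 × 10⁴ cells/mL were pretreated 3 h with DMSO or compound, then left untreated or stimulated 48 h with 50 U/mL IFNγ. Surface CD40 and MHC-II were quantified by flow cytometry as fold change versus resting cells.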

[7] = tested on: THP-1; assay: Reduction in IFN-gamma-induced STAT1 phosphorylation in human THP1 cells assessed as fold decrease at 50 uM after 30 mins by densitometric analysis relative to vehicle treated control; format: functional; settings: THP-1, 0.5 h; how it was run: as §4
[8] = tested on: MB49-I; assay: Antiproliferative activity against mouse MB49-I cells assessed as induction of IFN-gamma/TNFalpha-induced loss of cell viability at 10 uM after 24 hrs by MTT assay relative to control; format: functional, cell-based
How it was run: (§6)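 MB49-I cells plated at 5 × 10³ per well and cultured 24 h. Pretreated 3 h with DMSO or compound at 0–50 μM, then incubated 24 h with or without IFNγ plus TNFα. MTT added for 3 h, solubilized overnight in 10% SDS/10 mM HCl, and absorbance read at 580 nm.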

[9] = (§7) Antiproliferative activity against mouse MB49-I cells assessed as induction of IFN-gamma/TNFalpha-induced loss of cell viability at 25 uM after 24 hrs by MTT assay relative to control; format: functional; how it was run: as §6
[10] = tested on: THP-1; assay: Reduction in IFN-gamma-induced STAT1 phosphorylation in human THP1 cells assessed as fold decrease at 10 uM after 30 mins by densitometric analysis relative to vehicle treated control; format: functional; settings: THP-1, 0.5 h; how it was run: as §4
[11] = (§8) Antiproliferative activity against mouse MB49-I cells assessed as induction of IFN-gamma/TNFalpha-induced loss of cell viability at 50 uM after 24 hrs by MTT assay relative to control; format: functional; how it was run: as §6
[12] = tested on: THP-1; assay: Reduction in IL6-induced STAT3 phosphorylation in human THP1 cells assessed as fold decrease at 50 uM after 30 mins by densitometric analysis relative to vehicle treated control; format: functional; settings: THP-1, 0.5 h; how it was run: as §4
[13] = tested on: J774.A1; assay: Reduction in IFN-gamma/TNFalpha-induced NO production in mouse J774A.1 cells pretreated at 50 uM measured for 24 hrs by Griess reaction relative to vehicle treated control; format: functional; how it was run: as §2
[14] = tested on: J774.A1; assay: Reduction in IFN-gamma/TNFalpha-induced NO production in mouse J774A.1 cells pretreated at 10 uM measured for 24 hrs by Griess reaction relative to vehicle treated control; format: functional; how it was run: as §2
[15] = (§9) Antiproliferative activity against mouse MB49-I cells assessed as induction of IFN-gamma/TNFalpha-induced loss of cell viability at 37.5 uM after 24 hrs by MTT assay relative to control; format: functional; how it was run: as §6
[16] = Reduction in IFN-gamma-induced MHC2 expression in human THP1 cells assessed as fold decrease pretreated at 10 uM after 48 hrs by flow cytometry relative to vehicle treated control; format: functional, cell-based; settings: THP-1; how it was run: as §5
[17] = Reduction in IFN-gamma-induced CD40 expression in human THP1 cells assessed as fold decrease pretreated at 25 uM after 48 hrs by flow cytometry relative to vehicle treated control; format: functional, cell-based; settings: THP-1; how it was run: as §5
[18] = Reduction in IFN-gamma-induced MHC2 expression in human THP1 cells assessed as fold decrease pretreated at 25 uM after 48 hrs by flow cytometry relative to vehicle treated control; format: functional, cell-based; settings: THP-1; how it was run: as §5
[19] = tested on: MB49-I; assay: as §7; format: functional; how it was run: as §6
[20] = tested on: MB49-I; assay: as §8; format: functional; how it was run: as §6
[21] = tested on: MB49-I; assay: as §9; format: functional; how it was run: as §6

## O=C1C=CC(=O)N1c1ccccc1
[1]
  inhibition: inactive
[2]
  inhibition: inactive

## Nc1ccc(C(=O)O)cc1
[1]
  inhibition: inactive
[2]
  inhibition: inactive

## O=C1C=CC(=O)O1
[1]
  inhibition: inactive
[2]
  inhibition: inactive

## CC(C)(C)OC(=O)NNC(=O)c1ccccc1
[1]
  Activity: inactive
[2]
  Activity: inactive

## CC(C)(C)OC(=O)NNC(=O)c1ccc(N2C(=O)C=CC2=O)cc1
[3]
  inhibition at 50 µM: 81%
[4]
  inhibition at 10 µM: 40%
[5]
  inhibition at 10 µM: 64%
[6]
  inhibition: 87%
[7]
  inhibition at 50 µM: 71%
[8]
  Activity: inactive
[9]
  inhibition at 25 µM: 19%
[10]
  inhibition at 10 µM: 38%
[11]
  inhibition at 50 µM: 50%
[12]
  inhibition at 50 µM: 85%
[13]
  inhibition at 50 µM: 91%
[14]
  inhibition at 10 µM: 46%
[15]
  inhibition at 37.5 µM: 45%
[16]
  inhibition: 49%

## O=C(O)/C=C\C(=O)Nc1ccc(C(=O)O)cc1
[1]
  inhibition: inactive
[2]
  inhibition: inactive

## O=C(O)c1ccc(N2C(=O)C=CC2=O)cc1
[1]
  inhibition: inactive
[2]
  inhibition: inactive

## O=C(O)/C=C\C(=O)Nc1ccccc1
[1]
  inhibition: inactive
[2]
  inhibition: inactive

## NNC(=O)c1ccc(N2C(=O)C=CC2=O)cc1
[3]
  inhibition at 50 µM: 72%
[17]
  inhibition: 43%
[4]
  inhibition at 10 µM: 21%
[18]
  inhibition: 23%
[5]
  inhibition at 10 µM: 15%
[7]
  inhibition at 50 µM: 66%
[8]
  Activity: inactive
[19]
  inhibition: inactive
[10]
  inhibition at 10 µM: 16%
[20]
  inhibition: inactive
[12]
  inhibition at 50 µM: 38%
[13]
  inhibition at 50 µM: 69%
[14]
  inhibition at 10 µM: 24%
[21]
  inhibition: inactive
